Experiments:
[1] = molecular target: Vascular endothelial growth factor receptor 2 (Homo sapiens) (UniProt P35968); test: Inhibition of recombinant human VEGFR2 (D1-7) expressed in Spodoptera frugiperda insect cells at 10 nM using poly (Glu, Tyr)4:1 as substrate measured after 1 hr by ELISA relative to control
Method in brief: (§1)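 ELISA kinase assay: recombinant kinase added to wells precoated with poly(Glu,Tyr)4:1 and incubated with compound in reaction buffer containing 5 μM ATP, 37 °C for 1 h; wells then washed before antibody detection.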

[2] = Cytotoxicity against mouse RAW264.7 cells assessed as reduction in cell viability measured after 24 hrs by CCK8 assay; format: cell-based
Method in brief: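 RAW264.7 cells were seeded in triplicate in DMEM and exposed to compound for 24 h. CCK-8 was added, incubated 1 h, and absorbance read at 450 nm with 570 nm reference. CC50 from log(inhibitor) versus normalized response nonlinear fit.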

[3] = molecular target: Receptor tyrosine-protein kinase erbB-4 (Homo sapiens) (UniProt Q15303); test: Inhibition of recombinant human N-terminal His6-tagged Erbb4 (706 to 991 residues) expressed in baculovirus infected Sf21 insect cells at 100 nM using poly (Glu, Tyr)4:1 as substrate measured after 1 hr by ELISA relative to control
Receptor tyrosine-protein kinase erbB-4 (Homo sapiens), sequence (Q15303 whole entry, the tested form may be a part): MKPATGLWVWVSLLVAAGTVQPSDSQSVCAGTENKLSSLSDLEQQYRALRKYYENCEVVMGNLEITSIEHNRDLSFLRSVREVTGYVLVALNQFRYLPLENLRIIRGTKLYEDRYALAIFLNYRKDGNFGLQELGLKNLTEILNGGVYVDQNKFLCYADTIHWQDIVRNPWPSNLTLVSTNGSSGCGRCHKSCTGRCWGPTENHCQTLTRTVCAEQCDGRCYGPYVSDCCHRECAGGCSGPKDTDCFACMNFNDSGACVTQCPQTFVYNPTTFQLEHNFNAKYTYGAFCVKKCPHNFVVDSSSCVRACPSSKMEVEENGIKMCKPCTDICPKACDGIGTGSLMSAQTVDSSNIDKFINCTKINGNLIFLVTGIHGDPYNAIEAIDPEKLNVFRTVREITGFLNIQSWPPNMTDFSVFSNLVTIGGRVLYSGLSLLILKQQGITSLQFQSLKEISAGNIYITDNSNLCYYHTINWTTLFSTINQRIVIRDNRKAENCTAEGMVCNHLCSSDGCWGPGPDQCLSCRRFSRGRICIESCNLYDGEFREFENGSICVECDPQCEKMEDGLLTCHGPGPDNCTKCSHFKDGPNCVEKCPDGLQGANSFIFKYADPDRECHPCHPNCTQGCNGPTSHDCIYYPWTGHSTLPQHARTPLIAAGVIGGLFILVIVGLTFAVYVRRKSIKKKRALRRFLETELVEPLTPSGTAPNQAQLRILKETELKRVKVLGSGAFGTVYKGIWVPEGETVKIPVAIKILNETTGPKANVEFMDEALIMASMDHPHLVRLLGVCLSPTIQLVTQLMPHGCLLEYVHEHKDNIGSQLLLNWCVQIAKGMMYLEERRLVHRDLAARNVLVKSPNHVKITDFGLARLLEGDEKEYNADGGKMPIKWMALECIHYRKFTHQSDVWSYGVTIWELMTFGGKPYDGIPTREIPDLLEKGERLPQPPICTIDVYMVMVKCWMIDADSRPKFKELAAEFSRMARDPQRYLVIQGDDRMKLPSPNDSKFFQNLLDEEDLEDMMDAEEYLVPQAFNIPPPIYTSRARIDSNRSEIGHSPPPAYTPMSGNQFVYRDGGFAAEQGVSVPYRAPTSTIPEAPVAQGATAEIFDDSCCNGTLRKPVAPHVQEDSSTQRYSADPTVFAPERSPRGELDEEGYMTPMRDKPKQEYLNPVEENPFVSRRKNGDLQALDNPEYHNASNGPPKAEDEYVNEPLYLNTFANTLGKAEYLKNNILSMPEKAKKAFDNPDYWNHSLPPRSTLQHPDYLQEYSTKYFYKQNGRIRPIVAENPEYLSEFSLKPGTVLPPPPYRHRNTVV
Method in brief: (§2)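 Recombinant kinase was incubated with compound in reaction buffer containing 5 μM ATP, in wells precoated with poly(Glu,Tyr) 4:1, for 1 h at 37 °C. Phosphorylation was detected by ELISA.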

[4] = molecular target: Focal adhesion kinase 1 (Homo sapiens) (UniProt Q05397); test: Inhibition of recombinant human N-terminal His6-tagged FAK (411 to 686 residues) expressed in baculovirus infected Sf21 insect cells at 100 nM using poly (Glu, Tyr)4:1 as substrate measured after 1 hr by ELISA relative to control; method in brief: as §2
[5] = molecular target: Vascular endothelial growth factor receptor 1 (Homo sapiens) (UniProt P17948); test: Inhibition of recombinant human VEGFR1 expressed in Spodoptera frugiperda insect cells at 1000 nM using poly (Glu, Tyr)4:1 as substrate measured after 1 hr by ELISA relative to control; method in brief: as §1
Vascular endothelial growth factor receptor 1 (Homo sapiens), sequence (P17948 whole entry, the tested form may be a part): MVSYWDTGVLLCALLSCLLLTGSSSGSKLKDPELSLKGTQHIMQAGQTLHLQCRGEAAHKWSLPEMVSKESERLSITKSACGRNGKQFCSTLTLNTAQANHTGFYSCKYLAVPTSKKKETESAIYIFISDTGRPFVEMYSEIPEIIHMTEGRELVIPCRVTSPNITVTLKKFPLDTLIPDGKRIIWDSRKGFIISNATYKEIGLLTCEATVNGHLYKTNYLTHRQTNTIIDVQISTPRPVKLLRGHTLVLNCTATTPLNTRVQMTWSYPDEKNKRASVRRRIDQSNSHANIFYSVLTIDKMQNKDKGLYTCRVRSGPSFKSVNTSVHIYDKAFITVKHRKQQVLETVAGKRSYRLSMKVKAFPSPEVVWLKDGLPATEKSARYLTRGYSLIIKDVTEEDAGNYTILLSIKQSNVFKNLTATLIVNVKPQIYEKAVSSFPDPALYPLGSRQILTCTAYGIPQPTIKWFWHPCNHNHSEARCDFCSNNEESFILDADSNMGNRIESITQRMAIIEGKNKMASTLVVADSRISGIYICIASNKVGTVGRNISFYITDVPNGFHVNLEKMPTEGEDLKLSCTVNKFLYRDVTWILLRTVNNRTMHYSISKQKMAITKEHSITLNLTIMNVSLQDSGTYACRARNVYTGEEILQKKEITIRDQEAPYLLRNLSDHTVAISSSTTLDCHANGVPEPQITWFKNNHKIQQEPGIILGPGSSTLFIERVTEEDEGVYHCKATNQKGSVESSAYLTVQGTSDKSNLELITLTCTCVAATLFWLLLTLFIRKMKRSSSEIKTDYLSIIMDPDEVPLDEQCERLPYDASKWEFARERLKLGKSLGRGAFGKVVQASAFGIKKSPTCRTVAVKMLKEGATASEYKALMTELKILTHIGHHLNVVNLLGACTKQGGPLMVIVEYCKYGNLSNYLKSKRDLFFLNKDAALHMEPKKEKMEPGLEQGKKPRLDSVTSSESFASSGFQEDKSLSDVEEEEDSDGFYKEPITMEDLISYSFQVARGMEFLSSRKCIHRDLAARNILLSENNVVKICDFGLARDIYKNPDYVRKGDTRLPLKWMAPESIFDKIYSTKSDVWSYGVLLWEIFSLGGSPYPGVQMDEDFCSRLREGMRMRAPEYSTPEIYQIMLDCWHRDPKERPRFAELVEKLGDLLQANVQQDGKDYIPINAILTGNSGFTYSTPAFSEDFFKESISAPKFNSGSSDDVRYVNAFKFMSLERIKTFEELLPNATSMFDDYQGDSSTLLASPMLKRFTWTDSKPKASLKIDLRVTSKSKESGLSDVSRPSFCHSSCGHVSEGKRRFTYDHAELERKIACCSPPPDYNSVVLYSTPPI

[6] = Volume of distribution at steady state in Sprague-Dawley rat at 2 mg/kg, iv administered […] by LC-MS/MS analysis; format: ADME, organism-based; settings: in vivo, read-out: Vdss
Method in brief: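 Male SD rats (200 ± 20 g), fasted 12 h, n = 3; single intravenous dose of 2 mg/kg in DMSO/EtOH/PEG300/saline (5/5/40/50). Femoral vein blood at 15–1440 min; plasma precipitated with methanol containing internal standard, assayed by LC–MS/MS; noncompartmental analysis (MRT = AUMC/AUC, Vss = CL × MRT).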

[7] = molecular target: Epidermal growth factor receptor (Homo sapiens) (UniProt P00533); test: Inhibition of recombinant human N-terminal GST-tagged EGFR (696 to end residues) expressed in baculovirus infected Sf21 insect cells at 1000 nM using poly (Glu, Tyr)4:1 as substrate measured after 1 hr by ELISA relative to control; method in brief: as §2
[8] = molecular target: Tyrosine-protein kinase ABL1 (Homo sapiens) (UniProt P00519); test: Inhibition of recombinant human N-terminal His6-tagged Abl (27 to end residues) expressed in baculovirus infected Sf21 insect cells at 100 nM using poly (Glu, Tyr)4:1 as substrate measured after 1 hr by ELISA relative to control; method in brief: as §2
[9] = molecular target: Receptor tyrosine-protein kinase erbB-4 (Homo sapiens) (UniProt Q15303); test: Inhibition of recombinant human N-terminal His6-tagged Erbb4 (706 to 991 residues) expressed in baculovirus infected Sf21 insect cells at 1000 nM using poly (Glu, Tyr)4:1 as substrate measured after 1 hr by ELISA relative to control; method in brief: as §2
[10] = molecular target: Vascular endothelial growth factor receptor 3 (Homo sapiens) (UniProt P35916); test: Inhibition of recombinant VEGFR3 (unknown origin) at 10 nM using poly (Glu, Tyr)4:1 as substrate measured after 1 hr by ELISA relative to control; method in brief: as §2
Vascular endothelial growth factor receptor 3 (Homo sapiens), sequence (P35916 whole entry, the tested form may be a part): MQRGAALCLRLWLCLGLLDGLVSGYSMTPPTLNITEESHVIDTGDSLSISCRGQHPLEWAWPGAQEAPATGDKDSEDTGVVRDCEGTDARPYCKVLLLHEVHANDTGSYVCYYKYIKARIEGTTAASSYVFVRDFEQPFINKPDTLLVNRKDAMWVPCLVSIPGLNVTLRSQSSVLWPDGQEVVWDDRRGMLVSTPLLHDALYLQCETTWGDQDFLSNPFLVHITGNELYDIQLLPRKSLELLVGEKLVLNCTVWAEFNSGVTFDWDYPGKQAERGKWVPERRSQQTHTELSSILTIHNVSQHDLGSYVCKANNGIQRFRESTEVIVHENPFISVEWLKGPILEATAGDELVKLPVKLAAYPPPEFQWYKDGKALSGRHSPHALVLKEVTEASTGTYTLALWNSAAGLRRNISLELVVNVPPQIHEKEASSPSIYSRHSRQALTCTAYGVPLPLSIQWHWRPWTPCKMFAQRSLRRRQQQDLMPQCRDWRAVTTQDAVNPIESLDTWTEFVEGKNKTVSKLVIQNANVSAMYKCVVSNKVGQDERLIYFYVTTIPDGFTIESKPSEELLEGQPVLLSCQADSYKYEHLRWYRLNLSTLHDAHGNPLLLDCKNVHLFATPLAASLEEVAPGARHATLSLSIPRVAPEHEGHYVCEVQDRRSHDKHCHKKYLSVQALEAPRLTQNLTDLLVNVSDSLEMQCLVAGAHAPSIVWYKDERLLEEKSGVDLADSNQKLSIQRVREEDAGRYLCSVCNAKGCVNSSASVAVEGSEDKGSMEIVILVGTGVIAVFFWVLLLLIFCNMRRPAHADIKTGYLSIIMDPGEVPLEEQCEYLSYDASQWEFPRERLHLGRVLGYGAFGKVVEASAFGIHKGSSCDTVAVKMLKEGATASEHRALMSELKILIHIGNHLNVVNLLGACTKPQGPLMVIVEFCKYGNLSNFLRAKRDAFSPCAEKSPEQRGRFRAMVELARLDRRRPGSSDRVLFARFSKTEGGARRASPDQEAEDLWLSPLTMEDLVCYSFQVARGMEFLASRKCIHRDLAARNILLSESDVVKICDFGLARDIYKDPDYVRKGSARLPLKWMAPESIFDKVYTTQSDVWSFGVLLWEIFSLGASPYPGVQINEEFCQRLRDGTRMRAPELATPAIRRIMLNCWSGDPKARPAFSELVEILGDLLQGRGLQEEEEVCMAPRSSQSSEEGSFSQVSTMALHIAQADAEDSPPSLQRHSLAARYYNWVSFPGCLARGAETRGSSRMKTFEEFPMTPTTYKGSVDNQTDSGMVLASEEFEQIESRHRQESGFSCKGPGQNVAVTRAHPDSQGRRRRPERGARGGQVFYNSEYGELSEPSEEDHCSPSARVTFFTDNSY

[11] = molecular target: Tyrosine-protein kinase ITK/TSK (Homo sapiens) (UniProt Q08881); test: Inhibition of recombinant human N-terminal His6-tagged ITK (352 to 617 residues) expressed in baculovirus infected Sf21 insect cells at 100 nM using poly (Glu, Tyr)4:1 as substrate measured after 1 hr by ELISA relative to control; method in brief: as §1
[12] = molecular target: Platelet-derived growth factor receptor beta (Homo sapiens) (UniProt P09619); test: Inhibition of recombinant human N-terminal His6-tagged PDGFRbeta (557 to end residues) expressed in baculovirus infected Sf21 insect cells at 1000 nM using poly (Glu, Tyr)4:1 as substrate measured after 1 hr by ELISA relative to control; method in brief: as §1
Platelet-derived growth factor receptor beta (Homo sapiens), sequence (P09619 whole entry): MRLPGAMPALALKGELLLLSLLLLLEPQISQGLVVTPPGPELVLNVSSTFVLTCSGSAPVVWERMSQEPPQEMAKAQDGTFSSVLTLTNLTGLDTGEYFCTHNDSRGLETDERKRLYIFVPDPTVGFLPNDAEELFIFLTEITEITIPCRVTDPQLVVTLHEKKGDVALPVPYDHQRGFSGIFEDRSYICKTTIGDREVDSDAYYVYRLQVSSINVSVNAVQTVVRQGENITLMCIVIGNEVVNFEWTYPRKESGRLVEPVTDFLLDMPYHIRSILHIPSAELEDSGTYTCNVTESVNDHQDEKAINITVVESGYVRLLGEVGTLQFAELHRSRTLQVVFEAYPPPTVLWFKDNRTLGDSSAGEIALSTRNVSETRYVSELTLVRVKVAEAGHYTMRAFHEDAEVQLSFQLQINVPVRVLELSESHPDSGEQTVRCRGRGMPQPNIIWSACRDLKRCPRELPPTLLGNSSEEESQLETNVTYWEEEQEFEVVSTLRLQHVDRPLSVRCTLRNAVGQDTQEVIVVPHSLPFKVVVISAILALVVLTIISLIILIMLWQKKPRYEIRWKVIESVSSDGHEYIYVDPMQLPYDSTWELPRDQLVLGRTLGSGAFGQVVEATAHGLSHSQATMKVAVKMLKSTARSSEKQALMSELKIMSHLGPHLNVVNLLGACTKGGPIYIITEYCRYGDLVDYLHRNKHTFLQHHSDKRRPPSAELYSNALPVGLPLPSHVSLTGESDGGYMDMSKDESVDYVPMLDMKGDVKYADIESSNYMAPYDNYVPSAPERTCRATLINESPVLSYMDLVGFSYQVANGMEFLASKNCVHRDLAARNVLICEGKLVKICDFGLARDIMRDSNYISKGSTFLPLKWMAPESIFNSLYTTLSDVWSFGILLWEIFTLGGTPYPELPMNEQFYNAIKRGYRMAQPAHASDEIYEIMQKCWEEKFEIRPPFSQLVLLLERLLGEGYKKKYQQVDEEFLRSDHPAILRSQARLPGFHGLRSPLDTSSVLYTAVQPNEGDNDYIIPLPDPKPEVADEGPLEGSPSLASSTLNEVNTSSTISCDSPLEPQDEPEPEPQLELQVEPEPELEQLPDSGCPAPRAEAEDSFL

[13] = molecular target: c-KIT (Homo sapiens, UniProt P10721); test: Inhibition of recombinant human N-terminal GST-tagged c-KIT (544 to end residues) expressed in baculovirus infected Sf21 insect cells at 1000 nM using poly (Glu, Tyr)4:1 as substrate measured after 1 hr by ELISA relative to control; settings: probe poly (Glu, Tyr)4:1; method in brief: as §2
[14] = molecular target: Receptor tyrosine-protein kinase erbB-2 (Homo sapiens) (UniProt P04626); test: Inhibition of recombinant Erbb2 (unknown origin) at 100 nM using poly (Glu, Tyr)4:1 as substrate measured after 1 hr by ELISA relative to control; method in brief: as §2
[15] = molecular target: FLT3 (Homo sapiens, UniProt P36888); test: Inhibition of recombinant human N-terminal GST-tagged FLT3 (564 to end residues) expressed in Sf21 insect cells at 100 nM using poly (Glu, Tyr)4:1 as substrate measured after 1 hr by ELISA relative to control; settings: probe poly (Glu, Tyr)4:1; method in brief: as §2
[16] = molecular target: Vascular endothelial growth factor receptor 3 (Homo sapiens) (UniProt P35916); test: Inhibition of recombinant VEGFR3 (unknown origin) at 1000 nM using poly (Glu, Tyr)4:1 as substrate measured after 1 hr by ELISA relative to control; method in brief: as §2
[17] = molecular target: Vascular endothelial growth factor receptor 1 (Homo sapiens) (UniProt P17948); test: Inhibition of recombinant human VEGFR1 expressed in Spodoptera frugiperda insect cells at 100 nM using poly (Glu, Tyr)4:1 as substrate measured after 1 hr by ELISA relative to control; method in brief: as §1
[18] = molecular target: Ephrin type-A receptor 2 (Homo sapiens) (UniProt P29317); test: Inhibition of recombinant human N-terminal His6-tagged EphA2 (596 to 900 residues) expressed in baculovirus infected Sf21 insect cells at 100 nM using poly (Glu, Tyr)4:1 as substrate measured after 1 hr by ELISA relative to control; method in brief: as §2
[19] = molecular target: Activated CDC42 kinase 1 (Homo sapiens) (UniProt Q07912); test: Inhibition of recombinant human N-terminal GST-tagged ACK1 (1 to 389 residues) expressed in baculovirus infected Sf21 insect cells at 100 nM using poly (Glu, Tyr)4:1 as substrate measured after 1 hr by ELISA relative to control; method in brief: as §2

inhibition [1]: 23.2%
inhibition [3]: 6.6%
inhibition [4]: 14.7%
inhibition [5]: 89.8%
Vd [6]: 6.34 L/kg
inhibition [7]: 0%
inhibition [8]: 82.1%
inhibition [9]: 1.6%
inhibition [10]: 27.3%
inhibition [11]: 4.2%
inhibition [12]: 87.9%
inhibition at 1 h, 1 µM [13]: 98.2%
inhibition [14]: 8.8%
inhibition at 1 h, 0.1 µM [15]: 0%
inhibition [16]: 100%
inhibition [17]: 78.5%
inhibition [18]: 31.4%
inhibition [19]: 10.3%
Compound: Cc1ccc(C(=O)Nc2ccc(Cl)cc2)cc1C#Cc1cc(-c2cnn(C)c2)cnc1N
CC50 at 24 h [2]: 66 µM

— ChEMBL document CHEMBL4321879, “Novel Class of Colony-Stimulating Factor 1 Receptor Kinase Inhibitors Based on an o-Aminopyridyl Alkynyl Scaffold as Potential Treatment for Inflammatory Disorders” (J Med Chem, 2020)
